Measured values reported in article PMC7564327 (Acta Pharmaceutica Sinica. B, 2020).
Where a name gives a salt, the structure may show the parent alone. Blank lines part the entries; values can stand above or below the molecule they belong to.

Key:
hOAT3 = molecular target: T1, hOAT3 (Homo sapiens, UniProt Q8TCC7); experiment: Cellular uptake and kinetics in S2-hOAT3 vs Mock cells; type: in vitro ADME
T1 sequence (Q8TCC7 1-542): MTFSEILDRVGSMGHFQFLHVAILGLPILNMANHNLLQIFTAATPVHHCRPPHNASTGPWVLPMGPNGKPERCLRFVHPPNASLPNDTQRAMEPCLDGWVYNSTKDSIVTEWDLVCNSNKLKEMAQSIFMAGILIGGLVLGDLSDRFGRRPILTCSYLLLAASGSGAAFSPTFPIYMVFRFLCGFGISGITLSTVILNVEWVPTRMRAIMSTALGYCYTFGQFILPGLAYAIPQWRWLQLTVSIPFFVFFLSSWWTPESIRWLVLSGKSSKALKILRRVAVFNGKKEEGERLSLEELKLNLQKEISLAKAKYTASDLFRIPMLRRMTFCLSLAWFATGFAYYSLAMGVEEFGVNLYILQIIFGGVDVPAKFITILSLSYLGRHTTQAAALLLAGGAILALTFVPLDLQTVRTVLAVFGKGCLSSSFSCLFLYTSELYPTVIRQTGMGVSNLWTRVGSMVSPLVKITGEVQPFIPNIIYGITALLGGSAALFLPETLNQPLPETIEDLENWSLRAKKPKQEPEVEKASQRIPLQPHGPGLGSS

hOATP1B1 = molecular target: T2, hOATP1B1 (Homo sapiens, UniProt Q9Y6L6); experiment: Cellular uptake and kinetics in HEK293-hOATP1B1 vs Mock cells; type: in vitro ADME
T2 sequence (Q9Y6L6 1-691): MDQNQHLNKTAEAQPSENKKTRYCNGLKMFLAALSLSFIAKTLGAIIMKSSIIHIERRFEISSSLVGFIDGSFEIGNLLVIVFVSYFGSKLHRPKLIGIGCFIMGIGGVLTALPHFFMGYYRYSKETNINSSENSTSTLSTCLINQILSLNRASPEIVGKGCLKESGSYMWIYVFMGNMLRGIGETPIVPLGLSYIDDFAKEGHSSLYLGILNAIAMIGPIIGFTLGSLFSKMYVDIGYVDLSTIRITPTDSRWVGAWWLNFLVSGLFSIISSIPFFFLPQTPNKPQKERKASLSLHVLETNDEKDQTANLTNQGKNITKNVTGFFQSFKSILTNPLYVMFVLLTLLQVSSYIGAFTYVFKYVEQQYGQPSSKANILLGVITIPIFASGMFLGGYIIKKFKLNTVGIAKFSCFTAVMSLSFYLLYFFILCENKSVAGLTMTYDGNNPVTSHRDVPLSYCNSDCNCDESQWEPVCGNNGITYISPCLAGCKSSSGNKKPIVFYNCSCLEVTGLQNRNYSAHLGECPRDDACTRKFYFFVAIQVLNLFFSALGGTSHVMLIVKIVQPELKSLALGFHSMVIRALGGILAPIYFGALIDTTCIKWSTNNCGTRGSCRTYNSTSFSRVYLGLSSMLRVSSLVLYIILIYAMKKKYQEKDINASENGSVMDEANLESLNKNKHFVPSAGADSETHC

hOATP1B3 = molecular target: T3, hOATP1B3 (Homo sapiens, UniProt Q9NPD5); experiment: Cellular uptake and kinetics in HEK293-hOATP1B3 vs Mock cells; type: in vitro ADME
T3 sequence (Q9NPD5 1-702): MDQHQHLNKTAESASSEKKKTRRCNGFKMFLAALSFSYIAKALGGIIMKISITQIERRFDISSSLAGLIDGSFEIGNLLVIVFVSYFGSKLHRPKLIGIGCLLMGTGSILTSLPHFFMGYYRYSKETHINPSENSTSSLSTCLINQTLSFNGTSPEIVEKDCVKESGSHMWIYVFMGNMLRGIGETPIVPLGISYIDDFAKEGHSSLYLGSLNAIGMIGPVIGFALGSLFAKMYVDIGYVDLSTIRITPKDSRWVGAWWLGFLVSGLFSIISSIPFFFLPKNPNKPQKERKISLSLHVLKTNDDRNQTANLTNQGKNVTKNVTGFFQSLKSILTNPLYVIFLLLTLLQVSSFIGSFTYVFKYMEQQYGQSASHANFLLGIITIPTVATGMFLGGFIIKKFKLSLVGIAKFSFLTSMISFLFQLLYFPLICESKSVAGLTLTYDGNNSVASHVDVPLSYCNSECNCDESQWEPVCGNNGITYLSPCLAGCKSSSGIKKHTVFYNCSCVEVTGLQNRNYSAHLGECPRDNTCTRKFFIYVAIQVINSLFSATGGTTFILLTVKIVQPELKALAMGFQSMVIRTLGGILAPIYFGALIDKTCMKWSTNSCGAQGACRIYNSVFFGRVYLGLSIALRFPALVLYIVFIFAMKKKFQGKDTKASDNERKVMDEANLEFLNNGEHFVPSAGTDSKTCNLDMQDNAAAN
Outline: (§1)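 Transfected cells and matching Mock cells were seeded at 2 × 10⁵ cells/mL and grown 2 days. After a DPBS (pH 7.4) wash and 10 min preincubation at 37 °C, cells took up 100 μmol/L test compound for 2–5 min at 37 °C. Uptake was stopped with three ice-cold DPBS washes, followed by methanol extraction and HPLC–MS. Values were normalised to BCA protein and compared with Mock.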

hOATP2B1 = molecular target: T4, hOATP2B1 (Homo sapiens, UniProt O94956); experiment: Cellular uptake in HEK293-hOATP2B1 vs Mock cells; type: in vitro ADME
T4 sequence (O94956 1-709): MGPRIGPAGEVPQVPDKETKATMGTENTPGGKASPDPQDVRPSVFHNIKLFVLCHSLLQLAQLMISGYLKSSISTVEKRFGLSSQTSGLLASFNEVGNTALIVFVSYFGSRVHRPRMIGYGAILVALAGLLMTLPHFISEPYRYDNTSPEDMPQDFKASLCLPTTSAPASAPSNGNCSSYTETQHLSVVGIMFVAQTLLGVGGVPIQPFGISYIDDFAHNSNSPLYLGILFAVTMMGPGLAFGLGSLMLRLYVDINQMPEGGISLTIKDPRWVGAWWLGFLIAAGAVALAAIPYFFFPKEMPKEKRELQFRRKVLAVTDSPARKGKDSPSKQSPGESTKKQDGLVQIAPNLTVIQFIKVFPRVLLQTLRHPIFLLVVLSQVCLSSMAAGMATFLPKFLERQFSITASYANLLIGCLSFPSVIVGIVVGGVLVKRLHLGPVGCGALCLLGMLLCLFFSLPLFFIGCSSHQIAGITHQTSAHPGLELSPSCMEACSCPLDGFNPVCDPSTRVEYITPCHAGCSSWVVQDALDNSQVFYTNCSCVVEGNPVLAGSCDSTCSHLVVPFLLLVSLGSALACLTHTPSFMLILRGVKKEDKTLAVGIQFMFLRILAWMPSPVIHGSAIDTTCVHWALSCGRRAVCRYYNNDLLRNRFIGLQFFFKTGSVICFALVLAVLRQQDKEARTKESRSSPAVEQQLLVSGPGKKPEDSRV

mice liver slices = experiment: In vitro uptake of TDE in mice liver slices; type: in vitro ADME, Kunming mice; details: TDE 10 μmol/L
Outline: (§2)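 Kunming mice (20–25 g, fasted 12 h) were anaesthetised with urethane, and kidney or liver was decapsulated into ice-cold oxygenated buffer at pH 7.5. Slices of about 30 mg were preincubated 5 min under carbogen at 4 or 37 °C. They were then incubated with 10 μmol/L test compound for 5, 10 or 30 min, with or without reference OAT1/OAT3 or OATP inhibitors or co-ingredients. Slices were then washed, blotted, weighed and homogenised, then extracted with methanol and an internal standard for HPLC–MS.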

hOAT1 = molecular target: T5, hOAT1 (Homo sapiens, UniProt Q4U2R8); experiment: Cellular uptake in MDCK-hOAT1 vs Mock cells; type: in vitro ADME; details: 100 μmol/L, substrate if >2-fold of wild type
T5 sequence (Q4U2R8 1-563): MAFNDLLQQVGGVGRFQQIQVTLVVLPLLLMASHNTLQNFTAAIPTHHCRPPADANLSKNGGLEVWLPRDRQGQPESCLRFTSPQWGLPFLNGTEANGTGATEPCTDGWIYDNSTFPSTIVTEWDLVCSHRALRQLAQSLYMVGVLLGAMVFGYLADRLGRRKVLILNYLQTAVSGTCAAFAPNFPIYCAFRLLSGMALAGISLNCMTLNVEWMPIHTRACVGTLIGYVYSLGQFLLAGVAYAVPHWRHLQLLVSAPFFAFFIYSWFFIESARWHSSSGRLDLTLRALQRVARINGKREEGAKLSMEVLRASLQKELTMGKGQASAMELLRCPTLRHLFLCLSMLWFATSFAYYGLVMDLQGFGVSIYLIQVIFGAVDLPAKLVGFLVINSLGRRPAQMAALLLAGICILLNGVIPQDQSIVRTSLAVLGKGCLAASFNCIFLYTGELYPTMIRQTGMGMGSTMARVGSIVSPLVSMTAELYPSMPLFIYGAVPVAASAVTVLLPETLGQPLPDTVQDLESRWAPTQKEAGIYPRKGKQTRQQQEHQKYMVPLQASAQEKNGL
Outline: as §1

mice kidney slices = experiment: In vitro uptake of TDE in mice kidney slices; type: in vitro ADME, Kunming mice; details: TDE 10 μmol/L
Outline: as §2

[1] = substrate: COc1cc2c(cc1OC)[C@@H]1Cc3ccc(OC)c(OC)c3CN1CC2; experiment: Cellular uptake and kinetics in S2-hOAT3 vs Mock cells; type: in vitro ADME, human; details: other: hOAT3, TDE 0.03-10 μmol/L, 2 min, 37 °C, Eadie-Hofstee, pH 7.4
[2] = 100 μmol/L, substrate if >2-fold of wild type

accumulation of model substrate, fold higher than in Mock cells (hOAT3; 50 nmol/L 3H-ES, 2 min, S2-hOAT3 vs Mock): 5.6 fold
Uptake rate, Control (hOAT3; S2-hOAT3, 50 nmol/L 3H-ES, 2 min): 0.62 ± 0.015∗∗ pmol/mg protein/min
Uptake rate, Control + inhibitor (hOAT3; S2-hOAT3, 50 nmol/L 3H-ES, 2 min, inhibitor not named): 0.29 ± 0.17 pmol/mg protein/min
accumulation of model substrate, fold higher than in Mock cells (hOATP1B1; 50 nmol/L 3H-ES, 2 min, HEK293-hOATP1B1 vs Mock): 10.3 fold
Uptake rate, Control (hOATP1B1; HEK293-hOATP1B1, 50 nmol/L 3H-ES, 2 min): 1.13 ± 0.11∗∗ pmol/mg protein/min
Uptake rate, Control + inhibitor (hOATP1B1; HEK293-hOATP1B1, 50 nmol/L 3H-ES, 2 min, inhibitor not named): 0.35 ± 0.14 pmol/mg protein/min
accumulation of model substrate, fold higher than in Mock cells (hOATP1B3; 50 nmol/L 3H-ES, 2 min, HEK293-hOATP1B3 vs Mock): 4.7 fold
Uptake rate, Control (hOATP1B3; HEK293-hOATP1B3, 50 nmol/L 3H-ES, 2 min): 0.52 ± 0.017∗∗ pmol/mg protein/min
Uptake rate, Control + inhibitor (hOATP1B3; HEK293-hOATP1B3, 50 nmol/L 3H-ES, 2 min, inhibitor not named): 0.24 ± 0.13 pmol/mg protein/min
accumulation of model substrate, fold higher than in Mock cells (hOATP2B1; 50 nmol/L 3H-ES, 2 min, HEK293-hOATP2B1 vs Mock): 4.2 fold
Uptake rate, Control (hOATP2B1; HEK293-hOATP2B1, 50 nmol/L 3H-ES, 2 min): 0.46 ± 0.011∗∗ pmol/mg protein/min
Uptake rate, Control + inhibitor (hOATP2B1; HEK293-hOATP2B1, 50 nmol/L 3H-ES, 2 min, inhibitor not named): 0.19 ± 0.034 pmol/mg protein/min
Molecule: CC12CCC3c4ccc(OS(=O)(=O)O)cc4CCC3C1CCC2=O (stereo not drawn) [3H-ES, 3H-estrone sulfate, reference compound]

Molecule: CO[C@H]1/C=C/O[C@@]2(C)Oc3c(C)c(O)c4c(O)c(c(/C=N/N5CCN(C)CC5)c(O)c4c3C2=O)NC(=O)/C(C)=C\C=C\[C@H](C)[C@H](O)[C@@H](C)[C@@H](O)[C@@H](C)[C@H](OC(C)=O)[C@@H]1C [Rifampicin, rifampicin, reference compound]
effect on the uptake of TDE in liver slices (mice liver slices; mice liver slices): could inhibit

accumulation in MDCK-hOAT1, fold higher than in MDCK-Mock (hOAT1): about 1.25 fold
accumulation in S2-hOAT3, fold higher than wild type (S2-Mock) (hOAT3; [2]): about 2.25 fold
accumulation in hOATP1B1-overexpressed cell lines compared to wild type (hOATP1B1; 100 μmol/L): could largely accumulate
accumulation in HEK293-hOATP1B3 vs HEK293 wild type (hOATP1B3; [2]): 3.31 fold
Vmax (hOATP1B3; hOATP1B3, TDE 0.03-10 μmol/L, 2 min, 37 °C, Eadie-Hofstee): 512.09 pmol/mg protein/min
Km at 2 min (hOATP1B3; human, pH 7.4): 6.72 µM
accumulation in HEK293-hOATP2B1 vs HEK293 wild type (hOATP2B1; [2]): less than 2 fold
accumulation of TDE at 37 °C, fold greater than at 4 °C (mice liver slices; liver slices, 30 min): approximately 2.3 fold
Molecule: COc1cc2c(cc1OC)[C@@H]1Cc3ccc(OC)c(OC)c3CN1CC2 [TDE, tetrahydropalmatine]

Molecule: CCCN(CCC)S(=O)(=O)c1ccc(C(=O)O)cc1 [probenecid, reference compound]
effect on the uptake of TDE in kidney slices (mice kidney slices): could inhibit

B1: hOAT3 (Homo sapiens) (protein)
chain: T1 sequence (Q8TCC7 1-542)
Km [1]: 1.44 µM
Vmax [1]: 188.45 pmol/mg protein/min
